Assay results: ChEMBL document CHEMBL5724801, “EUbOPEN Chemogenomics Library - Multiplex” (2024)
Several values for one entry are separate records, joined by “and”; a condition that tells them apart may be missing. Equal entries are not always repeated.

Test system: U2OS
Test: Multiplex assay against U2OS
Type: toxicity, cell-based
Conditions: human
How it was run: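 On a CQ1 microscope at 37°C and 5% CO2, live cells were imaged after compound addition. They had been stained at seeding with Hoechst33342, BioTracker Green Microtubule Cytoskeleton Dye, MitoTracker Red and Annexin V Alexa Fluor 680. CellPathfinder machine-learning gating assigned cells to Hoechst high-intensity objects or normal cells, normal cells to healthy, pyknosed or fragmented nuclei, and pyknosed cells to mitotic or apoptotic. Tubulin, mitochondrial-mass and membrane-permeability phenotypes are per cents of healthy-nucleus cells.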

[1] = 12 h, 1 µM, compound concentration 1 uM
[2] = 12 h, 10 µM, compound concentration 10 uM
[3] = 24 h, 1 µM, compound concentration 1 uM
[4] = 24 h, 10 µM, compound concentration 10 uM
[5] = 48 h, 1 µM, compound concentration 1 uM
[6] = 48 h, 10 µM, compound concentration 10 uM

CCn1cnc2c(-c3ccc(F)c(-c4ccc(S(=O)(=O)CC)cc4OC)c3)cnnc21 [DARIGABAT]
Population Apoptotic (%) [1]: 18.37% and 38.1%
Population Fragmented Nuclei (%) [1]: 2.41% and 2.26%
Population Healthy Nuclei (%) [1]: 84.49% and 81.95%
Population Hoechst High Intensity Objects (%) [1]: 0%
Population Membrane Permeable-Phenotype (%) [1]: 0.95% and 3.67%
Population Mitochondria Different-Phenotype (%) [1]: 0% and 6.42%
Population Mitotic Cells (%) [1]: 81.63% and 61.9%
Population Normal (%) [1]: 100%
Population Pyknosed Nuclei (%) [1]: 13.1% and 15.79%
Population Tubulin-Different-Phenotype (%) [1]: 1.58% and 0.92%
Total Cell Count [1]: 374 and 133
Population Apoptotic (%) [2]: 35.44% and 27.5%
Population Fragmented Nuclei (%) [2]: 2.35% and 3.87%
Population Healthy Nuclei (%) [2]: 74.41% and 70.32%
Population Hoechst High Intensity Objects (%) [2]: 0% and 0.64%
Population Membrane Permeable-Phenotype (%) [2]: 3.95% and 3.67%
Population Mitotic Cells (%) [2]: 64.56% and 72.5%
Population Normal (%) [2]: 100% and 99.36%
Population Pyknosed Nuclei (%) [2]: 25.81%
Total Cell Count [2]: 340 and 156
Population Apoptotic (%) [3]: 28.12% and 48%
Population Fragmented Nuclei (%) [3]: 1.34% and 1.64%
Population Healthy Nuclei (%) [3]: 86.42% and 84.7%
Population Hoechst High Intensity Objects (%) [3]: 0%
Population Membrane Permeable-Phenotype (%) [3]: 0.66% and 4.52%
Population Mitochondria Different-Phenotype (%) [3]: 0% and 1.94%
Population Mitotic Cells (%) [3]: 71.88% and 52%
Population Normal (%) [3]: 100%
Population Pyknosed Nuclei (%) [3]: 12.24% and 13.66%
Population Tubulin-Different-Phenotype (%) [3]: 2.21% and 0%
Total Cell Count [3]: 523 and 183
Population Apoptotic (%) [4]: 49.55% and 36%
Population Fragmented Nuclei (%) [4]: 3.86% and 1.2%
Population Healthy Nuclei (%) [4]: 67.61% and 68.67%
Population Hoechst High Intensity Objects (%) [4]: 0%
Population Membrane Permeable-Phenotype (%) [4]: 3.04% and 5.26%
Population Mitotic Cells (%) [4]: 50.45% and 64%
Population Normal (%) [4]: 100%
Population Pyknosed Nuclei (%) [4]: 28.53% and 30.12%
Population Tubulin-Different-Phenotype (%) [4]: 11.79% and 2.63%
Total Cell Count [4]: 389 and 166
Population Apoptotic (%) [5]: 49.52% and 51.28%
Population Fragmented Nuclei (%) [5]: 5.85% and 2.9%
Population Healthy Nuclei (%) [5]: 81.07% and 82.97%
Population Hoechst High Intensity Objects (%) [5]: 0%
Population Membrane Permeable-Phenotype (%) [5]: 0.61% and 2.62%
Population Mitochondria Different-Phenotype (%) [5]: 0% and 3.49%
Population Mitotic Cells (%) [5]: 50.48% and 48.72%
Population Normal (%) [5]: 100%
Population Pyknosed Nuclei (%) [5]: 13.08% and 14.13%
Population Tubulin-Different-Phenotype (%) [5]: 1.84% and 0.87%
Total Cell Count [5]: 803 and 276
Population Apoptotic (%) [6]: 64.56% and 67.12%
Population Fragmented Nuclei (%) [6]: 3.84% and 5.23%
Population Healthy Nuclei (%) [6]: 52.88% and 47.06%
Population Hoechst High Intensity Objects (%) [6]: 0%
Population Membrane Permeable-Phenotype (%) [6]: 7.25% and 11.11%
Population Mitotic Cells (%) [6]: 35.44% and 32.88%
Population Normal (%) [6]: 100%
Population Pyknosed Nuclei (%) [6]: 43.29% and 47.71%
Population Tubulin-Different-Phenotype (%) [6]: 24.87% and 11.11%
Total Cell Count [6]: 365 and 153

COc1ccc(Cl)cc1[C@]1(F)C(=O)Nc2cc(C(F)(F)F)ccc21 [FLINDOKALNER]
Population Apoptotic (%) [1]: 40.48% and 33.33%
Population Fragmented Nuclei (%) [1]: 1.33% and 3.73%
Population Healthy Nuclei (%) [1]: 87.53% and 81.37%
Population Hoechst High Intensity Objects (%) [1]: 0%
Population Membrane Permeable-Phenotype (%) [1]: 1.21% and 0.76%
Population Mitochondria Different-Phenotype (%) [1]: 0.3% and 7.63%
Population Mitotic Cells (%) [1]: 59.52% and 66.67%
Population Normal (%) [1]: 100%
Population Pyknosed Nuclei (%) [1]: 11.14% and 14.91%
Population Tubulin-Different-Phenotype (%) [1]: 0.61% and 0.76%
Total Cell Count [1]: 377 and 161
Population Apoptotic (%) [2]: 21.43% and 29.17%
Population Fragmented Nuclei (%) [2]: 2.21% and 3.35%
Population Healthy Nuclei (%) [2]: 86.19% and 83.24%
Population Hoechst High Intensity Objects (%) [2]: 0%
Population Membrane Permeable-Phenotype (%) [2]: 0.64% and 5.37%
Population Mitochondria Different-Phenotype (%) [2]: 0% and 12.08%
Population Mitotic Cells (%) [2]: 78.57% and 70.83%
Population Normal (%) [2]: 100%
Population Pyknosed Nuclei (%) [2]: 11.6% and 13.41%
Population Tubulin-Different-Phenotype (%) [2]: 1.6% and 1.34%
Total Cell Count [2]: 362 and 179
Population Apoptotic (%) [3]: 41.67% and 37.93%
Population Fragmented Nuclei (%) [3]: 1.57% and 1.48%
Population Healthy Nuclei (%) [3]: 88.98% and 84.24%
Population Hoechst High Intensity Objects (%) [3]: 0%
Population Membrane Permeable-Phenotype (%) [3]: 0.22% and 2.34%
Population Mitochondria Different-Phenotype (%) [3]: 0.22% and 5.26%
Population Mitotic Cells (%) [3]: 58.33% and 62.07%
Population Normal (%) [3]: 100%
Population Pyknosed Nuclei (%) [3]: 9.45% and 14.29%
Population Tubulin-Different-Phenotype (%) [3]: 0.88% and 0.58%
Total Cell Count [3]: 508 and 203
Population Apoptotic (%) [4]: 29.63% and 42.11%
Population Fragmented Nuclei (%) [4]: 1.38% and 4.65%
Population Healthy Nuclei (%) [4]: 88.02% and 77.67%
Population Hoechst High Intensity Objects (%) [4]: 0%
Population Membrane Permeable-Phenotype (%) [4]: 1.34% and 7.78%
Population Mitochondria Different-Phenotype (%) [4]: 0% and 8.38%
Population Mitotic Cells (%) [4]: 70.37% and 57.89%
Population Normal (%) [4]: 100%
Population Pyknosed Nuclei (%) [4]: 10.61% and 17.67%
Population Tubulin-Different-Phenotype (%) [4]: 1.34% and 0%
Total Cell Count [4]: 509 and 215
Population Apoptotic (%) [5]: 38.67% and 50%
Population Fragmented Nuclei (%) [5]: 2.32% and 1.61%
Population Healthy Nuclei (%) [5]: 89.42% and 82.32%
Population Hoechst High Intensity Objects (%) [5]: 0%
Population Membrane Permeable-Phenotype (%) [5]: 1.48% and 1.56%
Population Mitochondria Different-Phenotype (%) [5]: 0.12% and 5.08%
Population Mitotic Cells (%) [5]: 61.33% and 50%
Population Normal (%) [5]: 100%
Population Pyknosed Nuclei (%) [5]: 8.27% and 16.08%
Population Tubulin-Different-Phenotype (%) [5]: 0.74% and 0.78%
Total Cell Count [5]: 907 and 311
Population Apoptotic (%) [6]: 34.18% and 46.94%
Population Fragmented Nuclei (%) [6]: 2.33% and 1.38%
Population Healthy Nuclei (%) [6]: 89.31% and 85.12%
Population Hoechst High Intensity Objects (%) [6]: 0%
Population Membrane Permeable-Phenotype (%) [6]: 0.83% and 3.24%
Population Mitochondria Different-Phenotype (%) [6]: 0% and 5.18%
Population Mitotic Cells (%) [6]: 65.82% and 53.06%
Population Normal (%) [6]: 100%
Population Pyknosed Nuclei (%) [6]: 8.36% and 13.5%
Population Tubulin-Different-Phenotype (%) [6]: 1.3% and 0.32%
Total Cell Count [6]: 945 and 363
